The text below walks through data of ChEMBL document CHEMBL3085773, “A general method for making peptide therapeutics resistant to serine protease degradation: application to dipeptidyl peptidase IV substrates” (J Med Chem, 2013).

The structures appear in SMILES notation. Activity calls are given as the source filed them. The rule behind the calls is not given here. Peptide text beside a SMILES is read from it.

The target of data set [1] is Dipeptidyl peptidase 4 (Sus scrofa, UniProt P22411). The data set is described as follows: Stability of the compound assessed as porcine DPP4-mediated compound degradation at 0.1 mM measured over 30 mins by reverse-phase HPLC/MS analysis. The class given is ADME. To be noted: pig, 0.5 h, 100 µM. The method in brief: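 Peptide (0.1 mM) incubated at 37 °C with DPP IV purified from porcine kidney (10 mU/mL) in 50 mM HEPES, 0.14 M NaCl, pH 8.0. Samples taken at set times and quenched with 10% (v/v) 0.1 M HCl. Intact peptide quantified by reverse-phase HPLC-MS and expressed as percent of the time-0 amount.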
Sequence of Dipeptidyl peptidase 4 (Sus scrofa, UniProt P22411) (P22411 whole entry): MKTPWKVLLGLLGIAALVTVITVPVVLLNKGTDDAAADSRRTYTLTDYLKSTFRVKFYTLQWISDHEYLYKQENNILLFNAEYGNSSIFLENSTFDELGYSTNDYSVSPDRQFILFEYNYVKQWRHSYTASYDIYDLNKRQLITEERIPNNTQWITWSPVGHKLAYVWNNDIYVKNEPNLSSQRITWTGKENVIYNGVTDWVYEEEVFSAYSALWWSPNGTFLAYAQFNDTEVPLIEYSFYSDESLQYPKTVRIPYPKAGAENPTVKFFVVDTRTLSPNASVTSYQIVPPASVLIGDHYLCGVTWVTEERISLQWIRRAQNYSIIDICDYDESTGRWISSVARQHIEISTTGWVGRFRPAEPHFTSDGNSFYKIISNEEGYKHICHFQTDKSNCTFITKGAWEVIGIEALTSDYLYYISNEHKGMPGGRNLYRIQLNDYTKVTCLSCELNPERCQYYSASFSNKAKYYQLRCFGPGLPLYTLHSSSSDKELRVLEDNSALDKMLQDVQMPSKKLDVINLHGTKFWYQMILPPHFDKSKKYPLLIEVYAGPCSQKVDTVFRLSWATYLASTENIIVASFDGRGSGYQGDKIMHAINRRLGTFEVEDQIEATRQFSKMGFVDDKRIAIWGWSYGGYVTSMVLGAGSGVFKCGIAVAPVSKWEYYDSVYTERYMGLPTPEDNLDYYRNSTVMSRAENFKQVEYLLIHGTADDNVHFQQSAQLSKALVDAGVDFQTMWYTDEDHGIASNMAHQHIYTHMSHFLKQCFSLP

The target of the next data set is Trypsin (Sus scrofa, UniProt P00761). Briefly: Stability of the compound assessed as porcine pancreatic trypsin-mediated compound degradation at 0.1 mM after 10 secs by reverse-phase HPLC/MS analysis. The data set is classed as ADME. Particulars: pig, isolated protein, 10 s, 100 µM. A digest of the protocol:
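Peptide (0.1 mM) incubated at 37 °C with 100 nM purified porcine pancreatic trypsin in 50 mM Tris-HCl, 20 mM CaCl₂, pH 8.0. Timed samples were acid-quenched with 10% (v/v) 0.1 M HCl, then analysed by reverse-phase HPLC-MS. Mean ± range of two independent experiments.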

Data set [2] has as its target Chymotrypsinogen A (Bos taurus) (UniProt P00766). Briefly: Stability of the compound assessed as bovine pancreatic chymotrypsin-mediated compound degradation at 0.1 mM after 10 secs by reverse-phase HPLC/MS analysis. Particulars: cow, isolated protein, 10 s, 100 µM.
In data set [3] the test system is Mus musculus. Briefly: Toxicity in C57BL/6 mouse assessed as change in brain weight at 1 mg/kg, ip qd measured on day 7 by necropsy analysis. The class given is organism-based. Also noted: dose 1 mg/kg, route intraperitoneal. To be noted: in vivo. The method in brief:
(§1)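 C57BL/6 mice dosed ip once daily for seven days at 1 mg/kg or vehicle; necropsy on day 7 after final dose; liver, kidneys, pancreas, heart and brain collected, inspected for gross abnormalities and weighed; twelve animals in study.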

Data set [4] deals with Mus musculus. Briefly: Antidiabetic activity in db/db mouse assessed as reduction of blood glucose level at 0.2 mg/kg, ip after 90 mins relative to vehicle-treated control. Also noted: scale not given: the % may be the effect or the level left. Particulars: route intraperitoneal. The class given is functional. The method in brief: (§2)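 db/db mice given 8 µg/mouse peptide or PBS vehicle ip; fasting blood glucose measured before and at set times after dosing; expressed as percent change from basal FBG; 10 animals per group.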

In data set [5] the test system is Mus musculus. The data set is described as follows: Toxicity in C57BL/6 mouse assessed as effect on water consumption at 1 mg/kg, ip qd administered for 7 days measured on day 3 and day 7. To be noted: in vivo, 168 h.
The test system of data set [6] is Mus musculus. Briefly: Toxicity in C57BL/6 mouse assessed as abnormalities in kidney at 1 mg/kg, ip qd measured on day 7 by necropsy analysis. The data set is classed as organism-based. Particulars: in vivo. Set-up: dose 1 mg/kg, route intraperitoneal. The method in brief:
as §1

In data set [7] the test system is Mus musculus. Briefly: Toxicity in C57BL/6 mouse assessed as abnormalities in liver at 1 mg/kg, ip qd measured on day 7 by necropsy analysis. The data set is classed as organism-based. Also noted: dose 1 mg/kg, route intraperitoneal. Particulars: in vivo. A digest of the protocol:
as §1

Data set [8] relates to Mus musculus. The data set is described as follows: Toxicity in C57BL/6 mouse assessed as effect on food consumption at 1 mg/kg, ip qd administered for 7 days measured every day during compound administration. The data set is classed as organism-based. Set-up: dose 1 mg/kg, route intraperitoneal. To be noted: in vivo, 168 h. The method in brief:
(§3)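 C57BL/6 mice given 1 mg/kg ip once daily for seven days, or vehicle; body weight and per-cage food intake recorded daily; water consumption measured on days 3 and 7.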

Data set [9] deals with Mus musculus. The data set is described as follows: Antidiabetic activity in db/db mouse assessed as reduction of blood glucose level at 0.2 mg/kg, ip after 60 mins relative to vehicle-treated control. The data set is classed as functional. Set-up: scale not given: the % may be the effect or the level left. To be noted: route intraperitoneal. A digest of the protocol: as §2

Data set [10] relates to Mus musculus. The data set is described as follows: Toxicity in C57BL/6 mouse assessed as change in kidney weight at 1 mg/kg, ip qd measured on day 7 by necropsy analysis. Particulars: in vivo. Set-up: dose 1 mg/kg, route intraperitoneal. The class given is organism-based. A digest of the protocol: as §1
Data set [11] relates to Mus musculus. The data set is described as follows: Toxicity in C57BL/6 mouse assessed as effect on body weight at 1 mg/kg, ip qd administered for 7 days measured every day during compound administration. The data set is classed as organism-based. Also noted: dose 1 mg/kg, route intraperitoneal. To be noted: in vivo, 168 h. A digest of the protocol:
as §3

Data set [12] deals with Mus musculus. Briefly: Toxicity in C57BL/6 mouse assessed as change in heart weight at 1 mg/kg, ip qd measured on day 7 by necropsy analysis. The class given is organism-based. Set-up: dose 1 mg/kg, route intraperitoneal. Particulars: in vivo. The method in brief: as §1
The target in data set [13] is T1, Dipeptidyl peptidase 4 (Homo sapiens, UniProt P27487). Briefly: Stability of the compound assessed as recombinant human DPP4-mediated compound degradation at 0.1 mM measured after 24 hrs by reverse-phase HPLC/MS analysis. The class given is ADME. To be noted: 100 µM. The method in brief: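 GLP-1 peptides (0.1 mM) incubated at 37 °C with recombinant human DPP IV in 50 mM HEPES, 0.14 M NaCl, pH 8.0, up to 24 h; acid-quenched samples analysed by RP-HPLC-MS for intact peptide.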
T1 sequence (P27487 whole entry): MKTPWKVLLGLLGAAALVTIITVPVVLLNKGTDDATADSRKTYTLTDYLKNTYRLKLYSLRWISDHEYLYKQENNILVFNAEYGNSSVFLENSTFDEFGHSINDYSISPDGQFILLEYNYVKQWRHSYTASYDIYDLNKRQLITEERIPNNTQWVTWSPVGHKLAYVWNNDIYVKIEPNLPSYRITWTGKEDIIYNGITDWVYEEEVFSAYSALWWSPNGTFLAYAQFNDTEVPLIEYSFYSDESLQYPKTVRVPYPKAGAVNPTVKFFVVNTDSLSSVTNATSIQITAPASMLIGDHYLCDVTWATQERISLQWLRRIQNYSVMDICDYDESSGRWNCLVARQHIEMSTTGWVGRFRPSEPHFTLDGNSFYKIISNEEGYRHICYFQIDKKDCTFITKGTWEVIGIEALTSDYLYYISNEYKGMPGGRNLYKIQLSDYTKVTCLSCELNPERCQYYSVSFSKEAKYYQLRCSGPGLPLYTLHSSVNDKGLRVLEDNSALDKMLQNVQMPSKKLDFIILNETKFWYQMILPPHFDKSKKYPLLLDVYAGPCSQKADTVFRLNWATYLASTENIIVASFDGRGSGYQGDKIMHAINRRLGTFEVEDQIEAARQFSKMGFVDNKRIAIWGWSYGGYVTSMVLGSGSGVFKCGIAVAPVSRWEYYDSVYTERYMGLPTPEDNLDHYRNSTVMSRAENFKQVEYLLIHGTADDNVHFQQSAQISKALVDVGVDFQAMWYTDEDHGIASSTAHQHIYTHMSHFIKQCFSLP

In data set [14] the test system is Mus musculus. Briefly: Antidiabetic activity in db/db mouse assessed as reduction of blood glucose AUC (0 to 480 mins) at 0.2 mg/kg, ip. The class given is functional, organism-based. Set-up: dose 0.2 mg/kg.
Data set [15] concerns Mus musculus. The data set is described as follows: Toxicity in C57BL/6 mouse assessed as abnormalities in brain at 1 mg/kg, ip qd measured on day 7 by necropsy analysis. The class given is organism-based. Also noted: dose 1 mg/kg, route intraperitoneal. Particulars: in vivo. A digest of the protocol: as §1
Data set [16] concerns Mus musculus. The data set is described as follows: Toxicity in C57BL/6 mouse assessed as change in pancreas weight at 1 mg/kg, ip qd measured on day 7 by necropsy analysis. The data set is classed as organism-based. Particulars: in vivo. Also noted: dose 1 mg/kg, route intraperitoneal. A digest of the protocol:
as §1

The subject of data set [17] is Mus musculus. The data set is described as follows: Antidiabetic activity in db/db mouse assessed as reduction of blood glucose level at 0.2 mg/kg, ip measured at 240 mins relative to vehicle-treated control. Set-up: dose 0.2 mg/kg. The data set is classed as functional, organism-based. The method in brief: as §2
Data set [18] relates to Mus musculus. Briefly: Toxicity in C57BL/6 mouse assessed as change in liver weight at 1 mg/kg, ip qd measured on day 7 by necropsy analysis. The class given is organism-based. Set-up: dose 1 mg/kg, route intraperitoneal. To be noted: in vivo. The method in brief:
as §1

The subject of data set [19] is Mus musculus. Briefly: Toxicity in C57BL/6 mouse assessed as abnormalities in heart at 1 mg/kg, ip qd measured on day 7 by necropsy analysis. The class given is organism-based. Also noted: dose 1 mg/kg, route intraperitoneal. To be noted: in vivo. A digest of the protocol:
as §1

In data set [20] the test system is Mus musculus. Briefly: Toxicity in C57BL/6 mouse assessed as abnormalities in pancreas at 1 mg/kg, ip qd measured on day 7 by necropsy analysis. The class given is organism-based. Set-up: dose 1 mg/kg, route intraperitoneal. To be noted: in vivo. A digest of the protocol: as §1
In data set [21] the target is DPP4 (dipeptidyl peptidase 4) (Rattus norvegicus, UniProt P14740). Briefly: Metabolic stability in rat serum assessed as half life of DPP4-mediated compound degradation. The data set is classed as ADME, cell-free.
Sequence of DPP4 (dipeptidyl peptidase 4) (Rattus norvegicus, UniProt P14740) (P14740 whole entry): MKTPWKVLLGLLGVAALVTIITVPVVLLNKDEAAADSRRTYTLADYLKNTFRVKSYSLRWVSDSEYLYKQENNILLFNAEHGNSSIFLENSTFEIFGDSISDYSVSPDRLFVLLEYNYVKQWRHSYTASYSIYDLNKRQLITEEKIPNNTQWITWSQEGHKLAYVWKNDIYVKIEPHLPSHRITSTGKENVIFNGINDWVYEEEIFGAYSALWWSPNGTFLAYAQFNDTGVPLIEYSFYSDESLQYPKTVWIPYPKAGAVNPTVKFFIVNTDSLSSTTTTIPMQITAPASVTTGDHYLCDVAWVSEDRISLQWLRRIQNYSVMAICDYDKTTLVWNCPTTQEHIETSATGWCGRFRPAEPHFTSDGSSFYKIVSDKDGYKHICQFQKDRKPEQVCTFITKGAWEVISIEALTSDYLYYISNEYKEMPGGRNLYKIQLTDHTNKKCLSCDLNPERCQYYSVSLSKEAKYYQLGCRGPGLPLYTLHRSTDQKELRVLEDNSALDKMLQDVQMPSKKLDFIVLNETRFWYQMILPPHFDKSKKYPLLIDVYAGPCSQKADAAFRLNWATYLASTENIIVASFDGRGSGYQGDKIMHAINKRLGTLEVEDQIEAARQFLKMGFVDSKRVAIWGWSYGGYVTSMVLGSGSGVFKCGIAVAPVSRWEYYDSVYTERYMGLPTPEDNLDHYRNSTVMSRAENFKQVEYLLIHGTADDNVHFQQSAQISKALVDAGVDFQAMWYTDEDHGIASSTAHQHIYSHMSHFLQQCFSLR
Data set [22] has as its target T1, Dipeptidyl peptidase 4. Briefly: Competitive inhibition of human recombinant DPP4 using AP-pNA as substrate preincubated for 30 mins followed by substrate addition measured after 30 mins by spectrophotometric analysis.
The target of data set [23] is DPP4 (dipeptidyl peptidase 4) (Homo sapiens, UniProt P27487). Briefly: Metabolic stability in human plasma assessed as half life of DPP4-mediated compound degradation. The data set is classed as ADME.
Sequence of DPP4 (dipeptidyl peptidase 4) (Homo sapiens, UniProt P27487) (P27487 whole entry): as the sequence (P27487 whole entry) above

Sequence of Trypsin (P00761 whole entry): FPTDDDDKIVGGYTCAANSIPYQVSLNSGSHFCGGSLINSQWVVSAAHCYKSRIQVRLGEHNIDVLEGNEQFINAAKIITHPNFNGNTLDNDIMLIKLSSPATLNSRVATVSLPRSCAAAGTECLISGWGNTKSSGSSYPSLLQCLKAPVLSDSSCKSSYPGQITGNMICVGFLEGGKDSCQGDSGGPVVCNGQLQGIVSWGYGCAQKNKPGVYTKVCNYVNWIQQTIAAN

Regarding `CC[C@H](C)[C@H](NC(=O)[C@H](Cc1ccccc1)NC(=O)[C@H](CCC(=O)O)NC(=O)[C@H](CCCCN)NC(=O)[C@H](C)NC(=O)[C@H](C)NC(=O)[C@H](CCC(N)=O)NC(=O)CNC(=O)[C@H](CCC(=O)O)NC(=O)[C@H](CC(C)C)NC(=O)[C@H](Cc1ccc(O)cc1)NC(=O)[C@H](CO)NC(=O)[C@H](CO)NC(=O)[C@@H](NC(=O)[C@H](CC(=O)O)NC(=O)[C@H](CO)NC(=O)[C@@H](NC(=O)[C@H](Cc1ccccc1)NC(=O)[C@@H](NC(=O)CNC(=O)[C@H](CCC(=O)O)NC(=O)[C@H](C)NC(=O)[C@@H](N)Cc1c[nH]cn1)[C@@H](C)O)[C@@H](C)O)C(C)C)C(=O)N[C@@H](C)C(=O)N[C@@H](Cc1c[nH]c2ccccc12)C(=O)N[C@@H](CC(C)C)C(=O)N[C@H](C(=O)N[C@@H](CCCCN)C(=O)NCC(=O)N[C@@H](CCCNC(=N)N)C(N)=O)C(C)C`, the results for the Stability result (on Dipeptidyl peptidase 4 [1]; on Trypsin; in [2]) were “Stable”, “Unstable” and “Unstable”, respectively.
Turning to `CC[C@H](C)[C@H](NC(=O)[C@H](Cc1ccccc1)NC(=O)[C@H](CCC(=O)O)NC(=O)[C@H](CCCCN)NC(=O)[C@H](C)NC(=O)[C@H](C)NC(=O)[C@H](CCC(N)=O)NC(=O)CNC(=O)[C@H](CCC(=O)O)NC(=O)[C@H](CC(C)C)NC(=O)[C@H](Cc1ccc(O)cc1)NC(=O)[C@H](CO)NC(=O)[C@H](CO)NC(=O)[C@@H](NC(=O)[C@H](CC(=O)O)NC(=O)[C@H](CO)NC(=O)[C@@H](NC(=O)[C@H](Cc1ccccc1)NC(=O)[C@@H](NC(=O)CNC(=O)C(NC(=O)[C@H](C)NC(=O)[C@@H](N)Cc1c[nH]cn1)C(C)(C)C(=O)O)[C@@H](C)O)[C@@H](C)O)C(C)C)C(=O)N[C@@H](C)C(=O)N[C@@H](Cc1c[nH]c2ccccc12)C(=O)N[C@@H](CC(C)C)C(=O)N[C@H](C(=O)N[C@@H](CCCCN)C(=O)NCC(=O)N[C@@H](CCCNC(=N)N)C(N)=O)C(C)C` (some centres undefined), the Activity entry was “Non-toxic” in the data set on Mus musculus [3]; 45% in the data set with Mus musculus [4]; “Non-toxic” in the data set on Mus musculus [5]; “Non-toxic” in the data set with Mus musculus [6]; “Non-toxic” with Mus musculus [7]; “Non-toxic” in the data set with Mus musculus [8]. Moreover, the Activity is 50% with Mus musculus [9]; “Non-toxic” with Mus musculus [10]; “Non-toxic” with Mus musculus [11]; “Non-toxic” with Mus musculus [12]; “Non-toxic” with Mus musculus [15]; “Non-toxic” in the data set with Mus musculus [16]. Moreover, the Activity result in the data set on Mus musculus [18], with Mus musculus [19] and with Mus musculus [20] was “Non-toxic” throughout. Moreover, the Stability entry at Dipeptidyl peptidase 4 [13] is listed as “Stable”. Further, in the data set on Mus musculus [14], the outcome was Active. Moreover, the result in the data set with Mus musculus [17] was inactive.
One may read the half-life as the time in which the quantity being followed falls by half. For orientation: Ki means a dissociation constant, usually derived from enzyme kinetics or from competition with a known ligand. For `CC(C)[C@H](N)C(=O)N1CCC[C@H]1C(=O)N[C@@H](CC(=O)O)C(=O)N1CCC[C@H]1C(=O)N[C@@H](CCCNC(=N)N)C(N)=O` (H-VPDPR-NH2), in data set [21], the half-life was determined as 5 min. Also, on Dipeptidyl peptidase 4 [22], the Ki is 142 µM.
In the case of `CC[C@H](C)[C@H](NC(=O)[C@H](CCCNC(=N)N)NC(=O)[C@H](CC(=O)O)NC(=O)[C@H](CCSC)NC(=O)[C@H](CCCCN)NC(=O)[C@H](CCCNC(=N)N)NC(=O)CNC(=O)[C@H](Cc1ccccc1)NC(=O)[C@H](CS)NC(=O)CNC(=O)[C@H](CO)NC(=O)CNC(=O)[C@H](CCC(N)=O)NC(=O)[C@@H](NC(=O)[C@H](CCSC)NC(=O)[C@H](CCCCN)NC(=O)[C@@H]1CCCN1C(=O)[C@@H](N)CO)C(C)C)C(=O)N[C@@H](CO)C(=O)N[C@@H](CO)C(=O)N[C@@H](CO)C(=O)N[C@@H](CO)C(=O)NCC(=O)N[C@@H](CC(C)C)C(=O)NCC(=O)N[C@@H](CS)C(=O)N[C@@H](CCCCN)C(=O)N[C@H](C(=O)N[C@@H](CC(C)C)C(=O)N[C@@H](CCCNC(=N)N)C(=O)N[C@@H](CCCNC(=N)N)C(=O)N[C@@H](Cc1cnc[nH]1)C(N)=O)C(C)C`, in data set [23], the half-life amounted to 15 min.
